Data taken from ChEMBL document CHEMBL3112439, “Inhibition of long chain fatty acyl-CoA synthetase (ACSL) and ischemia reperfusion injury” (Bioorg Med Chem Lett, 2014).
Calls of active or inactive are those of the source. The rule behind the calls is not given here.

Assays:
[1] = species on record: Mus musculus; assay: Inhibition of ACSL in mouse solubilized bEND.3 cells using [14C]-palmitic acid as substrate assessed as increase in unincorporated radioactivity in media at 15 uM after 2 hrs by liquid scintillation spectrometric analysis
How it was run: (§1)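 In situ assay in intact bEND3 brain endothelial cells given [14C]-palmitic acid; test agents at 15 μM (triacsin C reference at 1.5 μM). Radioactivity measured in the extractable lipid fraction, the aqueous layer and the media, with total recovery summed (lipid + aqueous + media); lipid mass extracted also determined. Treated groups compared with control by one-way ANOVA and Dunnett's t test; n = 3 to 9 independent experiments.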

[2] = species on record: Mus musculus; assay: Effect on mean extractable lipid mass in mouse bEND.3 cells at 15 uM relative to control; assay type: functional, cell-based; how it was run: as §1
[3] = species on record: Mus musculus; assay: Inhibition of ACSL in mouse solubilized bEND.3 cells using [14C]-palmitic acid as substrate assessed as decrease in radioactivity in aqueous layer at 15 uM after 2 hrs by liquid scintillation spectrometric analysis
[4] = species on record: Mus musculus; assay: Inhibition of ACSL in mouse solubilized bEND.3 cells using [14C]-palmitic acid as substrate assessed as effect on total recovery of radioactive substrate at 15 uM after 2 hrs by liquid scintillation spectrometric analysis; how it was run: as §1
[5] = Inhibition of ACSL in mouse solubilized bEND.3 cells using [14C]-palmitic acid as substrate after 2 mins by liquid scintillation spectrometric analysis; details: BEND3, 2 min
How it was run: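 ACSL activity in solubilized bEND3 brain endothelial cells; reaction velocity measured across a range of inhibitor concentrations. EC50 obtained by fitting velocity vs. inhibitor concentration to a constrained three-parameter log(inhibitor) vs. response function.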

[6] = species on record: Mus musculus; assay: Inhibition of ACSL in mouse […] bEND.3 cells assessed as inhibition of [14C]-palmitate incorporation into extractable lipids at 15 uM after 2 hrs by liquid scintillation spectrometric analysis; how it was run: as §1
[7] = system: Leukocyte; assay: Inhibition of Sprague-Dawley rat leukocytes recruitment assessed as inhibition of cell adhesion in unbranched post-capillary venules of mesentery at 5 uM measured at 120 mins; assay type: functional, tissue-based
How it was run: (§2)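 Recruitment was induced by L-NAME. Rolling, adhesion and extravasation were counted in post-capillary venules of the mesentery at 120 min. Compound was present at 5 or 50 μM, and vehicle-alone controls were run. Results are mean ± SEM of 3 to 7 independent experiments.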

[8] = system: Leukocyte; assay: Inhibition of Sprague-Dawley rat leukocytes recruitment assessed as inhibition of cell extravasation in unbranched post-capillary venules of mesentery at 5 uM measured at 120 mins; assay type: functional, tissue-based; how it was run: as §2
[9] = system: Leukocyte; assay: Inhibition of Sprague-Dawley rat leukocytes recruitment assessed as inhibition of cell rolling in unbranched post-capillary venules of mesentery at 50 uM measured at 120 mins; assay type: functional, tissue-based
How it was run: (§3)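 Leukocyte recruitment induced by L-NAME, used as an ischemia model, in post-capillary venules of the mesentery. Rolling, adhesion and extravasation scored at 120 minutes with or without compound at 5 or 50 μM; vehicle-alone group included. Mean ± SEM of 3 to 7 independent experiments.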

[10] = system: Leukocyte; assay: Inhibition of Sprague-Dawley rat leukocytes recruitment assessed as inhibition of cell rolling in unbranched post-capillary venules of mesentery at 5 uM measured at 120 mins; assay type: functional, tissue-based; how it was run: as §2
[11] = system: Leukocyte; assay: Inhibition of Sprague-Dawley rat leukocytes recruitment assessed as inhibition of cell extravasation in unbranched post-capillary venules of mesentery at 50 uM measured at 120 mins; assay type: functional, tissue-based; how it was run: as §3
[12] = system: Leukocyte; assay: Inhibition of Sprague-Dawley rat leukocytes recruitment assessed as inhibition of cell adhesion in unbranched post-capillary venules of mesentery at 50 uM measured at 120 mins; assay type: functional, tissue-based; how it was run: as §3
[13] = species on record: Mus musculus; assay: Inhibition of ACSL in mouse […] bEND.3 cells assessed as inhibition of [14C]-palmitate incorporation into extractable lipids at 1.5 uM after 2 hrs by liquid scintillation spectrometric analysis
How it was run: (§4)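 Intact bEND3 brain endothelial cells were labelled with [14C]-palmitic acid with inhibitor at a single concentration, against untreated control cultures. Radioactivity was measured in the extractable lipid fraction, the aqueous fraction and the medium, and total recovery was summed (lipid + aqueous + media). Lipid mass was expressed as % of control. Groups were compared with control by one-way ANOVA and Dunnett's test; n = 3 to 9 independent experiments.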

[14] = species on record: Mus musculus; assay: Inhibition of ACSL in mouse solubilized bEND.3 cells using [14C]-palmitic acid as substrate assessed as effect on total recovery of radioactive substrate at 1.5 uM after 2 hrs by liquid scintillation spectrometric analysis; how it was run: as §4
[15] = species on record: Mus musculus; assay: Effect on mean extractable lipid mass in mouse bEND.3 cells at 1.5 uM relative to control; assay type: functional, cell-based; how it was run: as §4
[16] = species on record: Mus musculus; assay: Inhibition of ACSL in mouse solubilized bEND.3 cells using [14C]-palmitic acid as substrate assessed as decrease in radioactivity in aqueous layer at 1.5 uM after 2 hrs by liquid scintillation spectrometric analysis
[17] = species on record: Mus musculus; assay: Inhibition of ACSL in mouse solubilized bEND.3 cells using [14C]-palmitic acid as substrate assessed as increase in unincorporated radioactivity in media at 1.5 uM after 2 hrs by liquid scintillation spectrometric analysis; how it was run: as §4

Row | inhibition [1] | inhibition [3] | inhibition [4] | EC50 [5] | inhibition [6] | SMILES | Activity [2] | also measured
1 | Active | Active | Active | 4.95 µM | Active | C=CCCCCCCCCCNc1ccc(C(=O)O)cc1 | inactive | –
2 | – | – | – | 9.04 µM | – | C=CCCCCCCCCCn1oc(=O)[nH]c1=O | – | –
3 | Active | Active | Active | 5.86 µM | Active | CCC/C=C/C/C=C/C=C/CNc1ccc(C(=O)O)cc1 | inactive | inhibition [7]: Active; inhibition [8]: Active; inhibition [9]: Active; inhibition [10]: Active; inhibition [11]: Active; inhibition [12]: Active
4 | – | – | – | 73.1 µM | – | C=CCCCCCCCCCN(O)/N=N/c1ccc(C(=O)O)cc1 | – | –
5 | – | – | – | 74.8 µM | – | CCC/C=C/C/C=C/C=C/CN(O)/N=N/c1ccc(C(=O)O)cc1 | – | –
6 | inactive | inactive | – | 171 µM | – | CCC/C=C/C/C=C/C=N/N1CCCS1(=O)=O | Active | –
7 | – | – | – | 164 µM | – | CCC/C=C/C/C=C/C=C/CNN1CCCS1(=O)=O | – | –
8 | – | – | – | 14.8 µM | – | CCC/C=C/C/C=C/C=C/CNO | – | –
9 | Active | Active | Active | 26.9 µM | Active | CCC/C=C/C/C=C/CN(O)/N=N/c1ccc(C(=O)O)cc1 | inactive | –
10 | Active | Active | Active | 70.4 µM | Active | C=CCCCCCCCCCNO | inactive | inhibition [9]: Active; inhibition [11]: Active; inhibition [12]: Active
11 | Active | Active | Active | 6.88 µM | Active | C=CCCCCCCCCCNc1ccc(C(=O)O)c(O)c1 | inactive | –

Row | SMILES | inhibition [1] | inhibition [3] | inhibition [4] | EC50 [5] | inhibition [6] | Activity [2] | also measured
12 | CCC/C=C/C/C=C/C=C/Cn1oc(=O)[nH]c1=O | – | – | – | 53.5 µM | – | – | –
13 | CCC/C=C/C/C=C/C=C/C=N/NN=O [TRIACSIN C] | – | – | – | 0.358 µM | – | – | inhibition [7]: Active; inhibition [8]: Active; inhibition [13]: Active; inhibition [14]: Active; inhibition [10]: Active; Activity [15]: inactive; inhibition [16]: Active; inhibition [17]: Active
